In series [1] the test system is Human immunodeficiency virus 1. Description: Antiviral activity against HIV1 89.6 laboratory isolate assessed as inhibition of virus-induced cytopathogenicity by MTT assay. The format is functional, organism-based. Particulars: Human immunodeficiency virus 1, isolate 89.6. The procedure, abridged:
(§1)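 Infection of PM1/CCR5 cells; tropism/subtype of each strain: IIIB X4 Sub B, 89.6 dual Sub B, KYAG and fTOI R5 Sub B (primary isolates). Viability read by MTT. […] Means of at least three experiments; tested up to 100 uM.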
In general terms: Cytopathic effects are the visible damage that an infection or toxin causes in cultured cells.

Series [2] is described as follows: Cytotoxicity against mock-infected CCR5 expressing human PM1 cells by MTT assay. The format is cell-based. On the technique in general: Tetrazolium assays rely on reduction of a dye to a coloured formazan, in cell work by metabolically active cells.
The subject of a further series is PM1. Kind of series: Inhibition of gp120 binding to CD4 in HIV1 JR-FL infected human PM1 cells assessed as binding of anti-envelope CD4-induced monoclonal antibody 4C11 to envelope expressing cell surface at 100 uM pretreated 15 mins before 4C11 addition by FACS analysis. The format is cell-based. The settings on record: Human immunodeficiency virus 1. A digest of the protocol:
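PM1 cells chronically infected with JR-FL (R5, Sub B) preincubated 15 min with compound at 100 uM (sCD4 11 nM as reference), then anti-HIV-1 mAb 4C11 at 4 °C for 15 min. After PBS wash, stained with FITC goat anti-human IgG; flow cytometry on gated PM1 cells, anti-CD19 control antibody; read as 4C11 mean fluorescence intensity. Minimum two independent experiments.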
On the technique in general: Flow cytometry measures light scatter and fluorescence of single cells or particles in a stream.

Series [3] relates to Human immunodeficiency virus 1. Kind of series: Antiviral activity against HIV1 fTOI primary isolate assessed as inhibition of virus-induced cytopathogenicity by MTT assay. The format is functional, organism-based. Particulars: Human immunodeficiency virus 1, fTOI. A digest of the protocol: as §1
Series [4] has as its system Human immunodeficiency virus 1. Description: Antiviral activity against HIV1 KYAG primary isolate assessed as inhibition of virus-induced cytopathogenicity by MTT assay. The class given is functional, organism-based. Particulars: Human immunodeficiency virus 1, KYAG. A digest of the protocol:
as §1

The subject of series [5] is Human immunodeficiency virus 1. Description: Antiviral activity against HIV1 3B laboratory isolate assessed as inhibition of virus-induced cytopathogenicity by MTT assay. The class given is functional, organism-based. Particulars: Human immunodeficiency virus 1, 3B. A digest of the protocol: as §1
Series [6] in a line: Inhibition of HIV1 gp120 binding to CD4. On the set-up: species or system Human immunodeficiency virus 1.

Activity calls are given as the source filed them. No cut-off for these calls is given here.

A word on the IC50: it is the concentration that gives 50% inhibition. One may read the CC50 as the concentration at which the toxic effect on the cells reaches its halfway point. A word on the Kd: it is a measure of binding affinity in units of concentration.

As for `CC1(C)CC(NC(=O)C(=O)Nc2ccc(C(F)(F)F)cc2)CC(C)(C)N1`, the IC50 in series [1] is 27 µM. This compound yielded a CC50 in series [2] of 72 µM.
Regarding `Cc1ccc(NC(=O)C(=O)NC2CC(C)(C)NC(C)(C)C2)cc1`, the outcome in the series with PM1 was Active. Besides, the IC50 came to 41 µM in series [1], 16 µM in series [3], 51 µM in series [4] and 23 µM in series [5].
For the compound `COc1ccc(NC(=O)C(=O)NC2CC(C)(C)NC(C)(C)C2)cc1`, the IC50 in series [1], in series [4] and in series [5] was over 100 µM each time. Also, the CC50 in series [2] came out at 340 µM.
As for `CC1(C)CC(NC(=O)C(=O)Nc2ccccc2)CC(C)(C)N1`, the result with PM1 was inactive. For the same compound, the IC50 in series [1] is over 100 µM; in series [3], 81 µM; in series [4] it was over 100 µM; in series [5] it was over 100 µM. This compound returned a CC50 in series [2] of 350 µM.
With `CC1(C)CC(NC(=O)C(=O)Nc2ccc(Cl)cc2)CC(C)(C)N1`, in the series with PM1, the result was Active. Moreover, the IC50 in series [1] was 10 µM; in series [3] it was 5 µM; in series [4], over 30 µM; in series [5], 8 µM. Further, the CC50 in series [2] amounted to 170 µM.
As for `CC1(C)CC(NC(=O)C(=O)Nc2ccc(F)cc2)CC(C)(C)N1`, the IC50 was 81 µM in series [1], over 100 µM in series [4] and 61 µM in series [5]. In series [2], this compound returned a CC50 of 320 µM.
Take `CC1(C)CC(NC(=O)C(=O)Nc2ccc(Br)cc2)CC(C)(C)N1`: the concentration for half-maximal inhibition (IC50) in series [1] amounted to 9 µM; in series [5] it was 4 µM. Also, the Kd in series [6] is 2.2 µM. In series [2], this compound returned a CC50 of 150 µM.
As for `CC1(C)CC(NC(=O)C(=O)Nc2ccc([N+](=O)[O-])cc2)CC(C)(C)N1`, the IC50 in series [1] worked out at 42 µM. In series [2], this compound returned a CC50 of 230 µM.

Values taken from ChEMBL document CHEMBL1153139, “CD4 mimics targeting the mechanism of HIV entry” (Bioorg Med Chem Lett, 2010).
